Data as given in ChEMBL document CHEMBL4138262, “Antineoplastic Agents. 606. The Betulastatins” (2018).
Values after ≈ are worked out from the molar mass of the structure shown.

How the values were obtained:
Type in all cases: functional
DU-145 = experiment: Growth inhibition of human DU145 cells after 48 hrs by SRB assay; conditions: DU-145, 48 h
Outline: (§1)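 Cells in RPMI1640 with 5% fetal bovine serum were seeded in 96-well plates and incubated 24 h before serial dilutions of compound were added. After 48 h, plates were TCA-fixed, stained with sulforhodamine B and read on a microplate reader. Five serial dilutions were tested, with optical density in duplicate per end point. GI50 was calculated from optical density as the concentration halving net protein increase.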

SF-268 = experiment: Growth inhibition of human SF268 cells after 48 hrs by SRB assay; conditions: SF-268, 48 h; outline: as §1
NCI-H460 = experiment: Growth inhibition of human NCI-H460 cells after 48 hrs by SRB assay; conditions: NCI-H460, 48 h; outline: as §1
MCF7 = experiment: Growth inhibition of human MCF7 cells after 48 hrs by SRB assay; conditions: MCF7, 48 h; outline: as §1
KM-20L2 = experiment: Growth inhibition of human KM20L2 cells after 48 hrs by SRB assay; conditions: KM-20L2, 48 h; outline: as §1
BXPC-3 = experiment: Growth inhibition of human BxPC3 cells after 48 hrs by SRB assay; conditions: BXPC-3, 48 h; outline: as §1

SMILES | GI50 (DU-145) | GI50 (SF-268) | GI50 (NCI-H460) | GI50 (MCF7) | GI50 (KM-20L2) | GI50 (BXPC-3)
C=C(CBr)[C@@H]1CC[C@]2(COC(C)=O)CC[C@]3(C)[C@H](CC[C@@H]4[C@@]5(C)CC[C@H](OC(C)=O)C(C)(C)[C@@H]5CC[C@]43C)[C@@H]12 | > 10 µg/mL | > 10 µg/mL | > 10 µg/mL | > 10 µg/mL | > 10 µg/mL | > 10 µg/mL
C=C(C)[C@@H]1CC[C@]2(COC(C)=O)CC[C@]3(C)[C@H](CC[C@@H]4[C@@]5(C)CC[C@H](N)C(C)(C)[C@@H]5CC[C@]43C)[C@@H]12 | 0.13 µg/mL (≈ 0.269 µM) | 0.21 µg/mL (≈ 0.434 µM) | 0.21 µg/mL (≈ 0.434 µM) | 0.2 µg/mL (≈ 0.413 µM) | 0.35 µg/mL (≈ 0.723 µM) | 1.1 µg/mL (≈ 2.27 µM)
CC[C@H](C)[C@@H]([C@@H](CC(=O)N1CCC[C@H]1[C@H](OC)[C@@H](C)C(=O)NCCN1C(=O)[C@]23CCC(C)(C)C1[C@@H]2[C@H]1CC[C@@H]2[C@@]4(C)CC[C@H](O)C(C)(C)[C@@H]4CC[C@@]2(C)[C@]1(C)CC3)OC)N(C)C(=O)[C@@H](NC(=O)[C@H](C(C)C)N(C)C)C(C)C | 0.06 µg/mL (≈ 0.0556 µM) | 0.09 µg/mL (≈ 0.0834 µM) | 0.6 µg/mL (≈ 0.556 µM) | 0.21 µg/mL (≈ 0.195 µM) | 0.22 µg/mL (≈ 0.204 µM) | 0.31 µg/mL (≈ 0.287 µM)
C=C(C)[C@@H]1CC[C@]2(CO)CC[C@]3(C)[C@H](CC[C@@H]4[C@@]5(C)CC[C@H](NC(=O)[C@H](C)[C@@H](OC)[C@@H]6CCCN6C(=O)C[C@@H](OC)[C@H]([C@@H](C)CC)N(C)C(=O)[C@@H](NC(=O)[C@H](C(C)C)N(C)C)C(C)C)C(C)(C)[C@@H]5CC[C@]43C)[C@@H]12 | 0.4 µg/mL (≈ 0.391 µM) | 0.4 µg/mL (≈ 0.391 µM) | 2.1 µg/mL (≈ 2.05 µM) | 0.7 µg/mL (≈ 0.685 µM) | 0.85 µg/mL (≈ 0.831 µM) | 2 µg/mL (≈ 1.96 µM)
C=C(CN)[C@@H]1CC[C@]2(CO)CC[C@]3(C)[C@H](CC[C@@H]4[C@@]5(C)CC[C@H](O)C(C)(C)[C@@H]5CC[C@]43C)[C@@H]12 | 2.1 µg/mL (≈ 4.59 µM) | 4.2 µg/mL (≈ 9.18 µM) | 4 µg/mL (≈ 8.74 µM) | 3.1 µg/mL (≈ 6.77 µM) | 2.9 µg/mL (≈ 6.34 µM) | 3 µg/mL (≈ 6.55 µM)
C=C(C)[C@@H]1CC[C@]2(CNC(=O)[C@H](C)[C@@H](OC)[C@@H]3CCCN3C(=O)C[C@@H](OC)[C@H]([C@@H](C)CC)N(C)C(=O)[C@@H](NC(=O)[C@H](C(C)C)N(C)C)C(C)C)CC[C@]3(C)[C@H](CC[C@@H]4[C@@]5(C)CC[C@H](O)C(C)(C)[C@@H]5CC[C@]43C)[C@@H]12 | 0.4 µg/mL (≈ 0.391 µM) | 0.3 µg/mL (≈ 0.293 µM) | > 1 µg/mL | 0.4 µg/mL (≈ 0.391 µM) | 0.31 µg/mL (≈ 0.303 µM) | 0.6 µg/mL (≈ 0.587 µM)
C=C(CNC(=O)[C@H](C)[C@@H](OC)[C@@H]1CCCN1C(=O)C[C@@H](OC)[C@H]([C@@H](C)CC)N(C)C(=O)[C@@H](NC(=O)[C@H](C(C)C)N(C)C)C(C)C)[C@@H]1CC[C@]2(CO)CC[C@]3(C)[C@H](CC[C@@H]4[C@@]5(C)CC[C@H](O)C(C)(C)[C@@H]5CC[C@]43C)[C@@H]12 | 0.04 µg/mL (≈ 0.0385 µM) | 0.04 µg/mL (≈ 0.0385 µM) | 0.5 µg/mL (≈ 0.481 µM) | 0.08 µg/mL (≈ 0.077 µM) | 0.09 µg/mL (≈ 0.0867 µM) | 0.4 µg/mL (≈ 0.385 µM)
C=C(CN=[N+]=[N-])[C@@H]1CC[C@]2(COC(C)=O)CC[C@]3(C)[C@H](CC[C@@H]4[C@@]5(C)CC[C@H](OC(C)=O)C(C)(C)[C@@H]5CC[C@]43C)[C@@H]12 | > 10 µg/mL | > 10 µg/mL | > 10 µg/mL | > 10 µg/mL | > 10 µg/mL | > 10 µg/mL
C=C(C)[C@@H]1CC[C@]2(CN)CC[C@]3(C)[C@H](CC[C@@H]4[C@@]5(C)CC[C@H](OC(C)=O)C(C)(C)[C@@H]5CC[C@]43C)[C@@H]12 | 1.8 µg/mL (≈ 3.72 µM) | 1.8 µg/mL (≈ 3.72 µM) | 1.9 µg/mL (≈ 3.93 µM) | 1.8 µg/mL (≈ 3.72 µM) | 1.9 µg/mL (≈ 3.93 µM) | 1.9 µg/mL (≈ 3.93 µM)
C=C(CNC(=O)[C@H](C)[C@@H](OC)[C@@H]1CCCN1C(=O)OC(C)(C)C)[C@@H]1CC[C@]2(COC(C)=O)CC[C@]3(C)[C@H](CC[C@@H]4[C@@]5(C)CC[C@H](OC(C)=O)C(C)(C)[C@@H]5CC[C@]43C)[C@@H]12 | > 10 µg/mL | 5.9 µg/mL (≈ 7.27 µM) | > 10 µg/mL | > 10 µg/mL | 7 µg/mL (≈ 8.63 µM) | > 10 µg/mL
C=C(C)[C@@H]1CC[C@]2(COC(C)=O)CC[C@]3(C)[C@H](CC[C@@H]4[C@@]5(C)CC[C@@H](N)C(C)(C)[C@@H]5CC[C@]43C)[C@@H]12 | 1.3 µg/mL (≈ 2.69 µM) | 1.2 µg/mL (≈ 2.48 µM) | 6 µg/mL (≈ 12.4 µM) | 2.1 µg/mL (≈ 4.34 µM) | 3 µg/mL (≈ 6.2 µM) | > 10 µg/mL
C=C(C)[C@@H]1CC[C@]2(COC(C)=O)CC[C@]3(C)[C@H](CC[C@@H]4[C@@]5(C)CC[C@H](NC(=O)[C@H](C)[C@@H](OC)[C@@H]6CCCN6C(=O)C[C@@H](OC)[C@H]([C@@H](C)CC)N(C)C(=O)[C@@H](NC(=O)[C@H](C(C)C)N(C)C)C(C)C)C(C)(C)[C@@H]5CC[C@]43C)[C@@H]12 | 2.5 µg/mL (≈ 2.35 µM) | 3.8 µg/mL (≈ 3.57 µM) | > 10 µg/mL | 4.1 µg/mL (≈ 3.85 µM) | 7 µg/mL (≈ 6.58 µM) | 10 µg/mL (≈ 9.39 µM)
C=C(C)[C@@H]1CC[C@]2(COC(C)=O)CC[C@]3(C)[C@H](CC[C@@H]4[C@@]5(C)CC[C@H](NC(=O)[C@H](C)[C@@H](OC)[C@@H]6CCCN6C(=O)OC(C)(C)C)C(C)(C)[C@@H]5CC[C@]43C)[C@@H]12 | > 10 µg/mL | > 10 µg/mL | > 10 µg/mL | > 10 µg/mL | > 10 µg/mL | > 10 µg/mL
CC[C@H](C)[C@@H]([C@@H](CC(=O)N1CCC[C@H]1[C@H](OC)[C@@H](C)C(=O)NCCN1C(=O)[C@]23CCC(C)(C)C1[C@@H]2[C@H]1CC[C@@H]2[C@@]4(C)CC[C@H](OC(C)=O)C(C)(C)[C@@H]4CC[C@@]2(C)[C@]1(C)CC3)OC)N(C)C(=O)[C@@H](NC(=O)[C@H](C(C)C)N(C)C)C(C)C | 0.39 µg/mL (≈ 0.348 µM) | 1.3 µg/mL (≈ 1.16 µM) | 5.1 µg/mL (≈ 4.55 µM) | 3.6 µg/mL (≈ 3.21 µM) | 3.1 µg/mL (≈ 2.76 µM) | 3.8 µg/mL (≈ 3.39 µM)
C=C(CNC(=O)[C@H](C)[C@@H](OC)[C@@H]1CCCN1C(=O)OC(C)(C)C)[C@@H]1CC[C@]2(CO)CC[C@]3(C)[C@H](CC[C@@H]4[C@@]5(C)CC[C@H](O)C(C)(C)[C@@H]5CC[C@]43C)[C@@H]12 | > 10 µg/mL | > 10 µg/mL | > 10 µg/mL | 9 µg/mL (≈ 12.4 µM) | > 10 µg/mL | > 10 µg/mL
C=C(C)[C@@H]1CC[C@]2(CNC(=O)[C@H](C)[C@@H](OC)[C@@H]3CCCN3C(=O)OC(C)(C)C)CC[C@]3(C)[C@H](CC[C@@H]4[C@@]5(C)CC[C@H](OC(C)=O)C(C)(C)[C@@H]5CC[C@]43C)[C@@H]12 | > 10 µg/mL | > 10 µg/mL | > 10 µg/mL | > 10 µg/mL | > 10 µg/mL | > 10 µg/mL
C=C(C)[C@@H]1CC[C@]2(CNC(=O)[C@H](C)[C@@H](OC)[C@@H]3CCCN3C(=O)C[C@@H](OC)[C@H]([C@@H](C)CC)N(C)C(=O)[C@@H](NC(=O)[C@H](C(C)C)N(C)C)C(C)C)CC[C@]3(C)[C@H](CC[C@@H]4[C@@]5(C)CC[C@H](OC(C)=O)C(C)(C)[C@@H]5CC[C@]43C)[C@@H]12 | 3.7 µg/mL (≈ 3.48 µM) | 2.6 µg/mL (≈ 2.44 µM) | 4.2 µg/mL (≈ 3.95 µM) | 3.6 µg/mL (≈ 3.38 µM) | 2.4 µg/mL (≈ 2.25 µM) | 4.1 µg/mL (≈ 3.85 µM)
C=C(CNC(=O)[C@H](C)[C@@H](OC)[C@@H]1CCCN1C(=O)C[C@@H](OC)[C@H]([C@@H](C)CC)N(C)C(=O)[C@@H](NC(=O)[C@H](C(C)C)N(C)C)C(C)C)[C@@H]1CC[C@]2(COC(C)=O)CC[C@]3(C)[C@H](CC[C@@H]4[C@@]5(C)CC[C@H](OC(C)=O)C(C)(C)[C@@H]5CC[C@]43C)[C@@H]12 | 3 µg/mL (≈ 2.67 µM) | 4 µg/mL (≈ 3.56 µM) | > 10 µg/mL | 6.3 µg/mL (≈ 5.61 µM) | 4 µg/mL (≈ 3.56 µM) | 8 µg/mL (≈ 7.13 µM)
C=C(C)[C@@H]1CC[C@]2(COC(C)=O)CC[C@]3(C)[C@H](CC[C@@H]4[C@@]5(C)CC/C(=N/O)C(C)(C)[C@@H]5CC[C@]43C)[C@@H]12 | > 10 µg/mL | > 10 µg/mL | > 10 µg/mL | 5.9 µg/mL (≈ 11.9 µM) | 14.1 µg/mL (≈ 28.3 µM) | 10.4 µg/mL (≈ 20.9 µM)
